Data set [1] relates to Candida albicans. Briefly: Antifungal activity against Candida albicans SC5314 infected in HeLa cells after 5 days by fluorescein diacetate assay. The format is functional, organism-based. Summed up:
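HeLa cells co-incubated with C. albicans and compound for 5 days. Dose–response from resynthesized compounds. Host-cell viability checked microscopically at 18 h, then quantified at day 5 by fluorescein diacetate conversion to a fluorophore by live cells. Wells also inspected visually for yeast growth. Controls: untreated uninfected HeLa (~100%) and untreated infected HeLa (~0%). IC50 derived from infected cells; CC50 as half-maximal cytotoxic concentration.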

The nature of data set [2]: Selectivity index of CC50 for human HeLa cells to IC50 for Candida albicans SC5314 infected in HeLa cells. Summed up:
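Selectivity index calculated as CC50/IC50. CC50 is the half-maximal cytotoxic concentration in HeLa cells; IC50 is the half-maximal antimycotic concentration in the C. albicans–infected HeLa assay. Both come from 5-day fluorescein diacetate viability readouts.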

Data set [3] deals with Candida albicans. Briefly: Antifungal activity against Candida albicans DSMZ 11949 by broth dilution method. Type of data set: functional. In outline:
(§1)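 MICs by broth microdilution following CLSI M27-A3 for yeasts, with fluconazole as the reference antifungal. Panel covered type strains and clinical isolates of Candida spp. (21 strains). Reference control strains: C. albicans DSMZ 11949, C. glabrata ATCC 90030, C. parapsilosis 22019 and 90018, Issatchenkia orientalis ATCC 6258. MIC in μg/mL; averages given as geometric means.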

Data set [4] is described as follows: Cytotoxicity against human HeLa cells assessed as cell viability after 5 days by fluorescein diacetate assay. Type of data set: cell-based.
The test system of data set [5] is Candida albicans. Briefly: Antifungal activity against Candida albicans SC5314 infected in HeLa cells at 20 uM after 5 days by fluorescein diacetate assay. The format is functional, organism-based. In outline: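 Primary HTS: HeLa cells co-incubated with C. albicans plus a single compound at ~20 μM for 5 days. Viability checked microscopically at 18 h and quantified at day 5 by fluorescein diacetate fluorescence. Wells also scanned visually for yeast growth. Hit criterion: >40% signal relative to the uninfected untreated HeLa (~100%) and infected untreated HeLa (~0%) controls.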

For data set [6], the system named is Nakaseomyces glabratus. Briefly: Antifungal activity against Candida glabrata ATCC 90030 by broth dilution method. Type of data set: functional. In outline:
as §1

In data set [7] the test system is Candida parapsilosis. Briefly: Antifungal activity against Candida parapsilosis 22019 by broth dilution method. Type of data set: functional. The settings on record: Lodderomyces parapsilosis. In outline:
as §1
(In general: In broth dilution the organism is exposed to a series of concentrations in liquid medium.)

Data set [8] concerns Candida parapsilosis. Briefly: Antifungal activity against Candida parapsilosis 90018 by broth dilution method. The format is functional. The settings on record: Lodderomyces parapsilosis. Summed up: as §1
For a further data set, the system named is Pichia kudriavzevii. Briefly: Antifungal activity against Issatchenkia orientalis ATCC 6258 by broth dilution method. Type of data set: functional. Summed up:
as §1

Data set [9] relates to Nakaseomyces glabratus. Briefly: Antifungal activity against Candida glabrata AN 8626 by broth dilution method. The format is functional. In outline: as §1
Data set [10] relates to Nakaseomyces glabratus. Briefly: Antifungal activity against Candida glabrata CG 7 by broth dilution method. Type of data set: functional. Summed up:
as §1

Data set [11] relates to Candida albicans. Briefly: Antifungal activity against Candida albicans CA20 by broth dilution method. Type of data set: functional. In outline: as §1
Data set [12] relates to Candida albicans. Briefly: Antifungal activity against Candida albicans CA21 by broth dilution method. The format is functional. In outline:
as §1

Data set [13] has as its system Candida albicans. Briefly: Antifungal activity against Candida albicans MY 2902/2008 by broth dilution method. The format is functional. In outline:
as §1

Data set [14] relates to Candida albicans. Briefly: Antifungal activity against Candida albicans SCS 71865 L by broth dilution method. The format is functional. In outline:
as §1

Data set [15] relates to Candida albicans. Briefly: Antifungal activity against Candida albicans Jg 32570 by broth dilution method. The format is functional. Summed up: as §1
Data set [16] concerns Candida albicans. Briefly: Antifungal activity against Candida albicans AM2001/2007 by broth dilution method. The format is functional. Summed up: as §1
The test system of data set [17] is Candida albicans. Briefly: Antifungal activity against Candida albicans AN 1699 by broth dilution method. Type of data set: functional. In outline: as §1
Data set [18] deals with Candida albicans. Briefly: Antifungal activity against Candida albicans AN 1994 by broth dilution method. Type of data set: functional. In outline: as §1
Another data set has as its system Candida tropicalis. Briefly: Antifungal activity against Candida tropicalis AN 1946 by broth dilution method. Type of data set: functional. Summed up:
as §1

Data set [19] concerns Candida albicans. Briefly: Antifungal activity against Candida albicans AN 562 by broth dilution method. Type of data set: functional. Summed up: as §1
Data set [20] has as its system Candida albicans. Briefly: Antifungal activity against Candida albicans VB 1723 by broth dilution method. Type of data set: functional. Summed up: as §1
For data set [21], the system named is Candida albicans. Briefly: Antifungal activity against Candida albicans AN 3156 by broth dilution method. Type of data set: functional. Summed up: as §1
Data set [22] deals with Candida parapsilosis. Briefly: Antifungal activity against Candida parapsilosis AN 5485 by broth dilution method. The format is functional. The settings on record: Lodderomyces parapsilosis. In outline: as §1
Data set [23] has as its system Candida parapsilosis. Briefly: Antifungal activity against Candida parapsilosis AV 7675 by broth dilution method. The format is functional. As to conditions: Lodderomyces parapsilosis. In outline:
as §1

[24] abbreviates: Candida albicans, SC5314, HeLa, 120 h, read-out: IC50.

Each structure is given as a SMILES string. Converted amounts (≈) assume the structure as drawn. The source made the active and inactive calls.

On to `CC(C)[C@@H](N)c1nc2ccccc2n1Cc1cccc(Cl)c1`, for which the 50% inhibitory concentration (IC50) (commonly the midpoint of a concentration-inhibition curve) in the data set with Candida albicans [1] (hela) is “Not Active”.
In the case of `Cc1cccc(Cn2c([C@@H](N)C(C)C)nc3ccccc32)c1`, the “Ratio CC50/IC50” value in data set [2] is given as 3.2. The minimum inhibitory concentration (MIC) – broadly, the lowest concentration found to suppress growth – against Candida albicans [3] was 16 µg/mL (≈ 54.5 µM); in the data set with Nakaseomyces glabratus [6] it was 0.25 µg/mL (≈ 0.852 µM); against Candida parapsilosis [7], 1 µg/mL (≈ 3.41 µM); in the data set on Candida parapsilosis [8], 1 µg/mL (≈ 3.41 µM); against Pichia kudriavzevii, 1 µg/mL (≈ 3.41 µM); against Nakaseomyces glabratus [9], 0.125 µg/mL (≈ 0.426 µM). Also, the minimal inhibitory concentration (MIC) in the data set on Nakaseomyces glabratus [10] amounted to 32 µg/mL (≈ 109 µM); in the data set with Candida albicans [11], 0.125 µg/mL (≈ 0.426 µM); against Candida albicans [12] it was 0.5 µg/mL (≈ 1.7 µM); with Candida albicans [13], 32 µg/mL (≈ 109 µM); in the data set with Candida albicans [14], 32 µg/mL (≈ 109 µM); in the data set on Candida albicans [15], 128 µg/mL (≈ 436 µM). Besides, the minimal inhibitory concentration (MIC) in the data set on Candida albicans [16] was 16 µg/mL (≈ 54.5 µM); in the data set with Candida albicans [17], 64 µg/mL (≈ 218 µM); with Candida albicans [18], 32 µg/mL (≈ 109 µM); in the data set on Candida tropicalis, 8 µg/mL (≈ 27.3 µM); against Candida albicans [19], 32 µg/mL (≈ 109 µM); in the data set on Candida albicans [20], 32 µg/mL (≈ 109 µM). Moreover, the minimum inhibitory concentration (MIC) is 32 µg/mL (≈ 109 µM) against Candida albicans [21], 2 µg/mL (≈ 6.82 µM) in the data set with Candida parapsilosis [22] and 128 µg/mL (≈ 436 µM) in the data set on Candida parapsilosis [23]. In data set [4], the CC50 (usually the concentration giving 50% cytotoxicity) at 120 h came to 10.6 µM. Besides, the IC50 in the data set on Candida albicans [1] (setting [24]) came out at 3.3 µM. The inhibition result in the data set on Candida albicans [5] was “inactive”.
Consider `Cc1cccc(Cn2c([C@H](C)N)nc3ccccc32)c1`, for which the MIC amounted to 8 µg/mL (≈ 30.1 µM) in the data set with Candida albicans [3]; 64 µg/mL (≈ 241 µM) with Nakaseomyces glabratus [6]; 128 µg/mL (≈ 482 µM) in the data set on Candida parapsilosis [7]; 128 µg/mL (≈ 482 µM) against Candida parapsilosis [8]; 128 µg/mL (≈ 482 µM) against Pichia kudriavzevii; 64 µg/mL (≈ 241 µM) against Nakaseomyces glabratus [9]. Also, the MIC in the data set on Nakaseomyces glabratus [10] was 64 µg/mL (≈ 241 µM); against Candida albicans [11], 1 µg/mL (≈ 3.77 µM); against Candida albicans [12] it was 64 µg/mL (≈ 241 µM); in the data set on Candida albicans [13], 32 µg/mL (≈ 121 µM); against Candida albicans [14], 128 µg/mL (≈ 482 µM); against Candida albicans [15] it was 128 µg/mL (≈ 482 µM). The MIC against Candida albicans [16] came to 64 µg/mL (≈ 241 µM); in the data set with Candida albicans [17], 128 µg/mL (≈ 482 µM); against Candida albicans [18] it was 128 µg/mL (≈ 482 µM); in the data set with Candida tropicalis it was 128 µg/mL (≈ 482 µM); in the data set on Candida albicans [19] it was 128 µg/mL (≈ 482 µM); with Candida albicans [20], 128 µg/mL (≈ 482 µM). Moreover, the MIC against Candida albicans [21], in the data set with Candida parapsilosis [22] and against Candida parapsilosis [23] was 128 µg/mL (≈ 482 µM) throughout. In addition, the inhibition result with Candida albicans [5] is “inactive”.
Turning to `CCC[C@H](N)c1nc2ccccc2n1Cc1cccc(C)c1`, the “Ratio CC50/IC50” value in data set [2] is given as 15. The 50% cytotoxic concentration (CC50) at 120 h in data set [4] came to 30 µM. Moreover, the IC50 with Candida albicans [1] (setting [24]) came to 2 µM. Further, the inhibition entry in the data set with Candida albicans [5] was “inactive”.
The corresponding values for `CCC[C@H](N)c1nc2ccccc2n1Cc1ccc(Cl)cc1` are 14, 28 µM, 2 µM and “inactive”.
As to `CC(C)(N)c1nc2ccccc2n1Cc1ccc(Cl)cc1`, in data set [2], the “Ratio CC50/IC50” value turned out to be 10. Further, the CC50 at 120 h in data set [4] worked out at 50 µM. In addition, the half-inhibitory concentration (IC50) with Candida albicans [1] (setting [24]) worked out at 5 µM. The inhibition entry in the data set on Candida albicans [5] was “inactive”.

For the origin of these results see ChEMBL document CHEMBL1828627, “High-throughput-screening-based identification and structure-activity relationship characterization defined (S)-2-(1-aminoisobutyl)-1-(3-chlorobenzyl)benzimidazole as a highly antimycotic agent nontoxic to cell lines” (J Med Chem, 2011).
